Assay [1] can be described thus: Cytotoxicity against human COLO250 cells. It is filed as functional, cell-based. Summed up:
(§1)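 In vitro cytotoxicity against human tumor cells: COLO-250 colon carcinoma cells and KB-16 nasopharyngeal carcinoma cells. Activity expressed as IC50 in µg/mL.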

Assay [2] in a line: Cytotoxicity against human KB16 cells. It is filed as functional, cell-based. Summed up: as §1
The mark [3] stands for this setting: Homo sapiens, KB16, read-out: IC50.

Converted amounts (≈) assume the structure as drawn.

One may read the IC50 as the concentration needed to halve the response being measured. As for `COC(=O)/C=C\C=C/C(=O)O`, the IC50 entry in assay [1] and in assay [2] (kb16) was “Not Active” each time.
For `CCCCCCCCCCCCCCCC[C@@]1(OC)C=C[C@H](CC(=O)OC)OO1`, the IC50 result in assay [1] and in assay [2] (kb16) was “Not Active” in each case.
With `COC(=O)CCC(=O)CC(=O)OC`, the IC50 result in assay [1] and in assay [2] (kb16) was “Not Active” in each case.
In the case of `COC(=O)C[C@@H]1C=CC(=O)O1`, the IC50 result in assay [1] and in assay [2] (kb16) was “Not Active” each time.
As to `CCCCCCCCCCCCCCCC[C@@]1(OC)C=C[C@@H](CC(=O)OC)OO1` [CHONDRILLIN], the 50% inhibitory concentration (IC50) entry in assay [1] is “Not Active”; in assay [2] (setting [3]), 0.74 µg/mL (≈ 1.79 µM).
As for `CCCCCCCCCCCCCCCCc1ccc(CC(=O)OC)o1` [PLAKORSIN A], the IC50 result in assay [1] and in assay [2] (kb16) was “Not Active” throughout.
As for `CCCCCCCCCCCCCCCCc1ccc(CC(=O)O)o1` [PLAKORSIN B], the IC50 was found to be 0.28 µg/mL (≈ 0.799 µM) in assay [1] (Homo sapiens, read-out: IC50) and 3.43 µg/mL (≈ 9.78 µM) in assay [2] (setting [3]).
With `CCCCC(CCC=O)CCCCCCCc1ccc(CC(=O)OC)o1` (stereo not drawn) [PLAKORSIN C], the IC50 entry in assay [1] and in assay [2] (kb16) was “Not Active” throughout.
With `CCCCCCCCCCCCCCCCC(=O)/C=C/C1OC1C(=O)O` (stereo not drawn) [PLAKORTIC ACID], the IC50 entry in assay [1] and in assay [2] (kb16) was “Not Active” each time.

The values above are taken from ChEMBL document CHEMBL1150569, “Three new furan derivatives and a new fatty acid from a Taiwanese marine sponge Plakortis simplex” (J Nat Prod, 2001).
